An excerpt weighted towards active compounds, which were near 2.3% of everything screened.
PAX8 reporter – PAX8 transcriptional activity inhibition; 1.2% of 360,000 active; RMG-I TPO-luciferase reporter, SteadyGlo, 24 h; inhibition, % at 12.6 µM; AID 652154;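 active = mean replicate inhibition at least 60% with every replicate also reaching 60%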;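 note: luciferase light reporting Pax8 driven TPO promoter activity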
PfHsp90 yeast 2 – reduces growth (ATP signal) of yeast expressing P. falciparum Hsp90; inhibition, % at 9.4 µM; S. cerevisiae expressing PfHsp90, BacTiter-Glo ATP, 48 h; yeast lacking PDR1 and PDR3 efflux regulators; 0.32% of 310,000 active;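 active = every replicate shows inhibition above about 80%, whatever the replicate mean, limit read from the data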
Glyco luc inh – blocks N-linked glycosylation in D54 reporter cells; D54 ERlucT glycosylation luciferase reporter, 24 h; percent of 100 nM tunicamycin response; 0.23% of 360,000 active; AID 588692; reporter increase, % at 12.5 µM;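 active = mean luciferase reporter signal, scaled so untreated is 0 and the glycosylation-blocking control 100, at or above a set limit in every replicate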;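 note: luciferase carries N-glycosylation sites so blocking glycosylation raises the light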
Arrestin-AP2 inh – human beta-arrestin and AP2 interaction inhibition; inhibition, % at 10 µM; 0.31% of 340,000 active; FITC-arrestin peptide / GST-AP2 beads, flow cytometry; AP2 beta2 appendage carries R879A mutation;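 active = inhibition above a set limit, near 3 SD of compounds lacking own fluorescence, cut at about 54% in these data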
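System: GST-AP2 R879A glutathione beads. Medium: PBS with 0.05% Tween 20 and 0.1% BSA. Also added: FITC-arrestin peptide, 50 nM. Incubation: 12 min plus 1 h, RT. Measured by: high-throughput flow cytometry of beads, ex 488, em 535 nm. Evaluation: percent drop in bead-associated FITC signal.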
Rtt109 Vps75 – blocks Candida albicans Rtt109/Vps75 acetyltransferase activity; 0.16% of 330,000 active; inhibition, % at 34.9 µM; Q5AAJ8; purified Rtt109/Vps75, ThioGlo CoA-SH fluorescence, 4 h; AID 540336;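 active = inhibition of at least 50% in every replicate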
Target sequence (Q5AAJ8 whole entry, looked up): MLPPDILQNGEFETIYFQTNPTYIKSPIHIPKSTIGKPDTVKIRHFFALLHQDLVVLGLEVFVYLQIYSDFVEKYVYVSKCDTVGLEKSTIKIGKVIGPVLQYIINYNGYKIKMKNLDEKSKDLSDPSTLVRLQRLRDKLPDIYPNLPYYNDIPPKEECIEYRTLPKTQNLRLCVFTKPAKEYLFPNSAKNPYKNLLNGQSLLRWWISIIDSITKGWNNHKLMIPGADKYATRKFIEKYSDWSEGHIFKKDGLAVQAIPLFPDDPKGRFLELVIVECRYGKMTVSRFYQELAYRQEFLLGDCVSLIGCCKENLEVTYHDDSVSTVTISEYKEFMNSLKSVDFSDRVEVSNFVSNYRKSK
Env fusion inh – inhibitors of HIV Env-mediated cell fusion; HeLa-JRFL Env/CEM21 cell fusion, luciferase; 1.1% of 360,000 active; inhibition, % at 12.3 µM;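 active = mean replicate inhibition score of at least 50 and every replicate individually at or above 50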
Of the large screens only hits and unclear results are named; the others gave an inactive call; [ ] = another dose, or the depositor's remark.

CC1=C(C(=O)OCCOc2ccccc2)C(c2coc3ccccc3c2=O)C2=C(CCCC2=O)N1 (centres undefined)	Env fusion inh 57
COc1ccc(-c2noc(N3CCC(C(=O)N4CCN(c5ccccn5)CC4)CC3)n2)cc1	Env fusion inh 63 (no result: PAX8 reporter, Glyco luc inh)
COc1ccc(CNC(=O)[C@H](C)NC(=O)C2CC(=O)N(c3ccc(OC)cc3)C2)cc1 (some centres undefined)	none
c1ccc(N2CCN(c3ncnc4scc(-c5cccs5)c34)CC2)cc1	Env fusion inh 82 (no result: PAX8 reporter)
O=C(N/N=C/c1sc(N2CCOCC2)nc1-c1ccccc1)c1ccccc1Cl	none
O=C(C1CCC(CNc2nc(=S)[nH]c3ccccc23)CC1)N1CCN(c2ccccn2)CC1 (centres undefined)	Env fusion inh 65 (no result: PAX8 reporter)
COc1ccc(S(=O)(=O)Nc2ccc3c(c2)CC(=O)N([C@@H](C)CO)C[C@@H](C)[C@@H](CN(C)Cc2ccc(C(F)(F)F)cc2)O3)cc1	none (no result: PfHsp90 yeast 2, Glyco luc inh, Arrestin-AP2 inh, Rtt109 Vps75)
COc1ccc(NC(=O)C2CCN(c3nc(-c4ccc(OC)cc4)no3)CC2)cc1	none
COc1ccccc1C#Cc1ccc2c(c1)O[C@H](CN(C)Cc1ccccc1)[C@@H](C)CN([C@@H](C)CO)S2(=O)=O	none (no result: PAX8 reporter, PfHsp90 yeast 2, Glyco luc inh, Arrestin-AP2 inh, Rtt109 Vps75)
COc1cc(/C=C(/NC(=O)c2ccccc2)C(=O)Nc2ccccc2)c([N+](=O)[O-])cc1OC	none
C[C@H](CO)N1C[C@H](C)[C@@H](CN(C)C(=O)Nc2cccc(C(F)(F)F)c2)OCc2ccccc2-c2ccccc2C1=O	Env fusion inh 58[16.7 µM] (no result: PfHsp90 yeast 2, Glyco luc inh, Arrestin-AP2 inh, Rtt109 Vps75)
CCCOC(=O)C[N+](C)(C)CCOC1CC2CCC1(C)C2(C)C (centres undefined)	none
C[C@@H]1CN([C@H](C)CO)C(=O)c2cc(NS(=O)(=O)c3ccc(F)cc3)ccc2O[C@@H](C)CCCCO[C@H]1CN(C)Cc1ccc(C(F)(F)F)cc1	PAX8 reporter 114 (no result: PfHsp90 yeast 2, Glyco luc inh, Arrestin-AP2 inh, Rtt109 Vps75)
Cc1n[nH]c(C)c1S(=O)(=O)N1CCCC(C(=O)N2CCN(c3ccc(Cl)cc3)CC2)C1 (centres undefined)	none
Nc1ccc2nc(-c3ccc(Cl)cc3)[nH]c2c1	PAX8 reporter 80
O=C(CN1CCN(C(=O)c2ccc(-c3nc4ccccc4s3)o2)CC1)Nc1ccccc1Cl	none (no result: Env fusion inh)
C#Cc1ccc([C@@H]2C=C(C(=O)Nc3ccccc3)O[C@H](OCc3ccc(CO)cc3)C2)cc1	none (no result: PfHsp90 yeast 2, Glyco luc inh, Arrestin-AP2 inh, Rtt109 Vps75)
COc1ccc(-c2csc3ncnc(N4CCN(S(=O)(=O)c5cccs5)CC4)c23)cc1	none (no result: PAX8 reporter, PfHsp90 yeast 2)
CCCC(O)C#Cc1cnc2c(c1)C(=O)N([C@H](C)CO)C[C@H](C)[C@H](CN(C)Cc1ccc3c(c1)OCO3)O2 (some centres undefined)	none (no result: PAX8 reporter, PfHsp90 yeast 2, Glyco luc inh, Arrestin-AP2 inh, Rtt109 Vps75)
CCCNC(=O)C1(C)CCCN(C(=O)c2ccc3c(c2)CCO3)C1 (centres undefined)	none (no result: PfHsp90 yeast 2, Arrestin-AP2 inh, Rtt109 Vps75)
CC(=O)Nc1ccc(S(=O)(=O)N(Cc2ccccc2)C(C)C)cc1	Env fusion inh 84
Cc1cccc(C)c1-n1nnnc1C(c1ccnc2ccccc12)N(Cc1ccccc1)Cc1ccccc1 (centres undefined)	Env fusion inh 90.1 (no result: PfHsp90 yeast 2, Glyco luc inh, Arrestin-AP2 inh, Rtt109 Vps75)
Cc1nn2c(NCc3ccccn3)cc(C(C)(C)C)nc2c1-c1ccccc1	PfHsp90 yeast 2 120
N#C[C@@H]1[C@H](c2ccccc2-c2cccc(F)c2)[C@H](CO)N1C(=O)Cc1cccnc1	none (no result: PfHsp90 yeast 2, Glyco luc inh, Arrestin-AP2 inh, Rtt109 Vps75, Env fusion inh)
COc1ccc(/C=C2\SC(=S)N(CCC(=O)Nc3ccccc3C(=O)O)C2=O)cc1	none
Cc1sc2ncnc(N3CCN(S(=O)(=O)c4ccc(Br)cc4)CC3)c2c1C	Env fusion inh 78
Cc1ccc2c(c1)c1ccc3c(c1n2C)C(=O)C=CC3=O	PfHsp90 yeast 2 inconclusive, Glyco luc inh 30.6
Cc1nn(C)c(C)c1S(=O)(=O)N1CCCC(C(=O)N2CCN(c3ccc(Cl)cc3)CC2)C1 (centres undefined)	Env fusion inh 63.3
C#CCN(C[C@@H]1[C@@H](OC(=O)NCC2CCCCC2)[C@@H](OC(=O)NCC2CCCCC2)CN(C(=O)OC(C)C)N1C(=O)OC(C)C)S(=O)(=O)c1ccc(C)cc1	PAX8 reporter 72, Env fusion inh inconclusive (no result: PfHsp90 yeast 2, Arrestin-AP2 inh, Rtt109 Vps75)
CCCCCCCCCCCCCCCC[N+](C)(C)Cc1ccc(F)cc1	PfHsp90 yeast 2 115
COc1ccccc1-c1nc(-c2ccccn2)no1	none

Bioassay records (PubChem)
